Molecules are shown by their SMILES.

Data set [1] in a line: Partition coefficient (logP). The note with it: octanol/water. Type of data set: physicochemical. In outline:
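1-Octanol/water partition by titration: 10–40 mL aqueous test compound (1 mM) with 4–25 mL 1-octanol, stirred vigorously, titrated with 0.1 N NaOH; apparent pKa′ calculated, from which partition coefficient obtained.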

The nature of data set [2]: Compound was evaluated for -Log [fraction ionized x ED50 (protection)]. It counts as ADME.
Data set [3] in a line: Therapeutic index is the ratio of ED50 (ataxia) to ED50 (protection) in mice. To be noted: mouse; read-out: TI.
The species named for data set [4] is Mus musculus. The experiment in a line: Compound was evaluated for protection against tachycardia in mice. It counts as functional. The essentials: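 Mice given test agent, then chloroform-induced tachycardia (modified Lawson method); efficacy scored as percentage of mice protected at each dose. Doses stepped ≥0.15 log unit up/down to give low, medium and high protection incidence; ED50 (mmol/kg) by Berkson logit chi-square method.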

The species entered for data set [5] is Mus musculus. In words: Compound was evaluated for ataxia in mice. It counts as functional.
Data set [6] can be described thus: Dissociation constant (pKa). Type of data set: physicochemical.

In data set [1], `Cc1cccc(C)c1NC(=O)C(C)N` (configuration not stated) [TOCAINIDE] came in with a logP of 0.76. The “p[BH+50]” value in data set [2] came to 0.5. For the same molecule, the selectivity ratio in data set [3] stood at 1.4. For the same molecule, the ED50 in data set [4] was found to be 550 µmol/kg; in data set [5] it was 760 µmol/kg. The pKa in data set [6] came out at 7.54.
In turn, `Cc1cccc(C)c1NC(=O)CCCCN` yielded a logP in data set [1] of 1.02. In addition, the “p[BH+50]” value in data set [2] is 0.51. Besides, the selectivity ratio in data set [3] stood at 5.8. In addition, the 50% effective dose (ED50) in data set [4] was determined as 310 µmol/kg; in data set [5] it was 1810 µmol/kg. Also, the pKa in data set [6] was determined as 9.81.
In data set [1], `Cc1cccc(C)c1NC(=O)CN` [GLYCINEXYLIDIDE] displayed a logP of 0.45. The “p[BH+50]” value in data set [2] stood at 0.37. Besides, in data set [3], the selectivity ratio came out at 0.7. Moreover, the ED50 in data set [4] is 840 µmol/kg; in data set [5] it was 620 µmol/kg. The molecule further had a pKa in data set [6] of 7.42.
As for `Cc1cccc(C)c1NC(=O)CCCN`, the lipophilicity (logP) in data set [1] came to 0.71. The “p[BH+50]” value in data set [2] worked out at 0.1. The selectivity ratio in data set [3] turned out to be 4.1. Also, the ED50 was 800 µmol/kg in data set [4] and 3250 µmol/kg in data set [5]. The molecule also yielded a pKa in data set [6] of 9.35.
For `CCN(CC)C(C)CCC(=O)Nc1c(C)cccc1C` (configuration not stated), the logP in data set [1] came to 2.66. In data set [2], the “p[BH+50]” value turned out to be 0.68. The selectivity ratio in data set [3] amounted to 5.5. The ED50 is 210 µmol/kg in data set [4] and 1150 µmol/kg in data set [5]. In data set [6], the pKa turned out to be 9.87.
In the case of `Cc1cccc(C)c1NC(=O)CC(C)N` (configuration not stated), the logP in data set [1] was 0.84. Besides, the “p[BH+50]” value in data set [2] was determined as 0.62. For the same molecule, the selectivity ratio in data set [3] is 6.6. Moreover, the ED50 is 250 µmol/kg in data set [4] and 1640 µmol/kg in data set [5]. Moreover, the pKa in data set [6] came to 8.71.
On to `Cc1cccc(C)c1NC(=O)CCCC(C)N` (configuration not stated), for which the logP in data set [1] worked out at 1.41. In data set [2], the “p[BH+50]” value was determined as 0.72. The selectivity ratio in data set [3] worked out at 6.2. The ED50 worked out at 190 µmol/kg in data set [4] and 1170 µmol/kg in data set [5]. Further, the pKa in data set [6] came out at 9.79.
With `Cc1cccc(C)c1NC(=O)CCN`, the logP in data set [1] is 0.62. Also, the “p[BH+50]” value in data set [2] came to 0.16. In addition, the selectivity ratio in data set [3] was 3.2. Besides, the figures for the median effective dose (ED50) in data set [4] and in data set [5] were 720 µmol/kg and 2300 µmol/kg, respectively. In data set [6], the pKa came to 8.75.
In data set [1], `CCN(CC)CCCC(=O)Nc1c(C)cccc1C` registered a logP of 2.06. Also, in data set [2], the “p[BH+50]” value came to 0.86. Further, in data set [3], the selectivity ratio amounted to 5.4. The ED50 in data set [4] amounted to 140 µmol/kg; in data set [5] it was 760 µmol/kg. The pKa in data set [6] came to 9.52.
As to `CCN(CC)C(C)CCCC(=O)Nc1c(C)cccc1C` (configuration not stated), the logP in data set [1] amounted to 2.64. Moreover, in data set [2], the “p[BH+50]” value was determined as 1. Further, the selectivity ratio in data set [3] was found to be 7.9. Moreover, the ED50 in data set [4] stood at 100 µmol/kg; in data set [5] it was 790 µmol/kg. The molecule also came in with a pKa in data set [6] of 10.1.
Regarding `CCN(CC)C(C)CC(=O)Nc1c(C)cccc1C` (configuration not stated), in data set [1], the lipophilicity (logP) was 2.63. Besides, the “p[BH+50]” value in data set [2] came to 1.31. In addition, the selectivity ratio in data set [3] amounted to 1.8. The ED50 is 50 µmol/kg in data set [4] and 90 µmol/kg in data set [5]. In data set [6], this molecule showed a pKa of 9.03.
In turn, `CCN(CC)CCCCC(=O)Nc1c(C)cccc1C` returned a logP in data set [1] of 2.42. The “p[BH+50]” value in data set [2] was determined as 0.92. For the same molecule, in data set [3], the selectivity ratio was found to be 5.5. For the same molecule, the figures for the ED50 in data set [4] and in data set [5] were 120 µmol/kg and 660 µmol/kg, respectively. In data set [6], this molecule registered a pKa of 9.96.
Turning to `CCN(CC)CCCCCCC(=O)Nc1c(C)cccc1C`, the logP in data set [1] stood at 3.48. Moreover, in data set [2], the “p[BH+50]” value worked out at 1.4. Further, the selectivity ratio in data set [3] amounted to 21. Besides, the ED50 in data set [4] turned out to be 40 µmol/kg; in data set [5], 830 µmol/kg. Moreover, the pKa in data set [6] is 10.2.
The molecule `CCN(CC)C(C)C(=O)Nc1c(C)cccc1C` (configuration not stated) yielded a logP in data set [1] of 2.73. Moreover, the “p[BH+50]” value in data set [2] is reported as 0.88. In data set [3], the selectivity ratio was determined as 0.8. For the same molecule, the ED50 is 170 µmol/kg in data set [4] and 130 µmol/kg in data set [5]. This molecule gave a pKa in data set [6] of 7.93.
Consider `CCN(CC)CC(=O)Nc1c(C)cccc1C` [LIDOCAINE], for which the “p[BH+50]” value in data set [2] came out at 0.88. Also, the median effective dose (ED50) in data set [4] was determined as 210 µmol/kg; in data set [5], 180 µmol/kg.
Molecule `Cc1cccc(C)c1NC(=O)CCC(C)N` (configuration not stated) yielded a logP in data set [1] of 1.08. For the same molecule, the “p[BH+50]” value in data set [2] turned out to be 0.45. The selectivity ratio in data set [3] worked out at 7.4. Moreover, the ED50 in data set [4] turned out to be 360 µmol/kg; in data set [5], 2660 µmol/kg. In data set [6], this molecule came in with a pKa of 9.36.
In turn, `CCN(CC)CCCCCC(=O)Nc1c(C)cccc1C` returned a logP in data set [1] of 2.95. Moreover, in data set [2], the “p[BH+50]” value stood at 0.89. In data set [3], the selectivity ratio is 5.2. The figures for the ED50 in data set [4] and in data set [5] were 130 µmol/kg and 670 µmol/kg, respectively. In data set [6], this molecule had a pKa of 10.2.
Turning to `Cc1cccc(C)c1NC(=O)C(C)N(C)C` (configuration not stated), the logP in data set [1] was determined as 1.53. Moreover, the “p[BH+50]” value in data set [2] is listed as 0.94. Also, in data set [3], the selectivity ratio worked out at 0.8. Further, the ED50 in data set [4] was found to be 250 µmol/kg; in data set [5], 200 µmol/kg. The molecule further returned a pKa in data set [6] of 7.33.
In turn, `CCN(CC)CCC(=O)Nc1c(C)cccc1C` gave a logP in data set [1] of 2.21. Also, the “p[BH+50]” value in data set [2] is reported as 0.9. The selectivity ratio in data set [3] worked out at 1.6. Moreover, the ED50 in data set [4] was found to be 130 µmol/kg; in data set [5], 210 µmol/kg. The same molecule displayed a pKa in data set [6] of 8.83.
Take `Cc1cccc(C)c1NC(=O)CCCCCN`: the logP in data set [1] is 1.29. For the same molecule, in data set [2], the “p[BH+50]” value worked out at 0.57. Further, the selectivity ratio in data set [3] came out at 7.7. Further, the ED50 in data set [4] is 270 µmol/kg; in data set [5], 2070 µmol/kg. In data set [6], this molecule registered a pKa of 10.1.
